TRPML3 ag = human TRPML3 channel agonists, primary screen, cell-based, HEK293 TRPML3-YFP, Fluo-8 calcium fluorescence, 3 µM | 220,000 tested, 0.29% active | 100% = the carbachol control signal | activation, % at 3 µM;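 active means activation above its plate's cutoff, the mean activation of the plate's test wells plus 3 SD, cut at about 12% in these data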;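 further: 0% = DMSO only wells and 100% = carbachol wells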
Target sequence (Q8TDD5 whole entry, looked up): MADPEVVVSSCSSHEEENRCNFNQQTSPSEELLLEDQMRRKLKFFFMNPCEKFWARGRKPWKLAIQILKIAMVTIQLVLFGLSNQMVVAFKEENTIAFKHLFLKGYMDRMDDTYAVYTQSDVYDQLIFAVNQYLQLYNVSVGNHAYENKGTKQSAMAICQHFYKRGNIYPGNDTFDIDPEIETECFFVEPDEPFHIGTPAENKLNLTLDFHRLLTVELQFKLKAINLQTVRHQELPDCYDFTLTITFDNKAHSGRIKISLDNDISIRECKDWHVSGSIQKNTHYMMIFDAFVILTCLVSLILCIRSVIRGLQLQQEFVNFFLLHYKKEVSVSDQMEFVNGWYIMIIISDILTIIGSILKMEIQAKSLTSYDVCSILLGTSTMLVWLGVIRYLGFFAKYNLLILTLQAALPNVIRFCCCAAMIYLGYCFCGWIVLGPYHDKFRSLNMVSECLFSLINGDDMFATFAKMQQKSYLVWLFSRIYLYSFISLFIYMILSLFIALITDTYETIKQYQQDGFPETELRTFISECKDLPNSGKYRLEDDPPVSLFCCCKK
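Test system: HEK293 cells stably carrying human TRPML3-YFP; Doses: single dose, 3 µM final nominal compound, 0.3% DMSO final; Schedule: dye loading 1 h 37 °C then 30 min ambient, 125 s read; Technique: Fluo-8 calcium fluorescence; Benchmarks: high control carbachol 87 µM, low control DMSO.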
OX1R antag-1 = OX1R (HCRTR1) antagonists, primary screen, fluorescence, CHO/OX1R cells, Fluo-8 calcium, orexin A; Fluo-8 calcium fluorescence; inhibition, % at 5 µM; Orexin/Hypocretin receptor type 1 (Homo sapiens), O43613; 330,000 tested, 0.43% active;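 active means inhibition above its plate's threshold, mean inhibition of all tested compounds on the plate plus 3 SD, cut at about 37% in these data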;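 further: 0% = orexin A challenge wells and 100% = SB-334867-A antagonist wells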
CHO parental Ca = ATP-evoked calcium signal inhibitors, parental CHO, primary screen, counter-screen for OX1R antagonist project, cell-based, fluorescence, Fluo-8 calcium dye; 330,000 tested, 0.63% active; AID 463079, 2010; inhibition, % at 5.6 µM; parental CHO-K1, ATP-induced calcium, Fluo-8 fluorescence;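 active means inhibition above that plate's mean sample inhibition plus 3 SD, cut at about 26% in these data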;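 further: 0% = ATP-challenged DMSO wells and 100% = DMSO wells without ATP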
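Test system: parental CHO cells; detection: calcium-sensitive Fluo-8 fluorescence; evaluation: percent inhibition of calcium signal; also added: ATP as calcium-mobilizing challenge; repeats: one well per compound; control set: ATP-challenged DMSO wells low, unchallenged DMSO wells high; compound: single nominal dose of 5.6 µM per compound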
zfTRPN1 agonist = zebrafish TRPN1 channel agonists, primary screen, cell-based, HEK293, calcium fluorescence; activation, % at 3 µM; 220,000 tested, 0.18% active; transient receptor potential cation channel N1 (TRPN1/NompC), Danio rerio; HEK293 zebrafish TRPN1-YFP, Fluo-8 calcium fluorescence; 100% = response to 87 µM carbachol;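 active means activation above its plate's cutoff, the mean activation of test wells on that plate plus 3 SD, cut at about 19% in these data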;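 further: 0% = DMSO alone and 100% = 87 µM carbachol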
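Assay system: Zebrafish TRPN1-YFP in HEK293 cells | Incubation: Dye loading 1 h at 37 °C, then 30 min room temperature | Measured by: Kinetic Fluo-8 fluorescence, ex 470-495, em 515-575 nm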
OX1R antag-2 = antagonists of human orexin 1 receptor (OX1R); Orexin/Hypocretin receptor type 1 (Homo sapiens), O43613; OX1R-expressing cells, FRET antagonist read-out; inhibition, % at 6.6 µM; 330,000 tested, 1.8% active; AID 485270, 2010; in the data active means inhibition mostly above about 38%, no sharp cut-off; inactive means mostly below about 40%;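 further: 0% = agonist challenge alone and 100% = reference antagonist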
OX1R HTRF conf = OX1R (HCRTR1) antagonists, confirmation, cell-based, HTRF; shares compounds with OX1R antag-2; OX1R-expressing cells, HTRF antagonist assay; inhibition, % at 6.6 µM; 1,800 tested, 49% active; in the data active means inhibition above about 55%;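 further: CHO cells expressing OX1R stimulated with orexin A at about EC80; 0% = agonist challenge alone and 100% = reference antagonist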
CHO-K1 HTRF = signal inhibition in parental CHO-K1 cells, counter-screen for OX1R antagonist project, cell-based, HTRF; inhibition, % at 6.6 µM; 1,800 tested, 48% active; shares compounds with OX1R antag-2; AID 493232, 2011; HTRF counterscreen; in the data active means inhibition above about 17%;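 further: 0% = agonist challenge with vehicle and 100% = vehicle alone without agonist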
Numbers without * were called inactive; / = no result given. Compounds with a hit are over-represented: about 2.5% of the library has one in this group of screens.

SMILES	TRPML3 ag	OX1R antag-1	CHO parental Ca	zfTRPN1 agonist	OX1R antag-2	OX1R HTRF conf	CHO-K1 HTRF
O=C(NCCCN1CCCC1=O)c1ccc([N+](=O)[O-])s1	/	-6.8	-15.2	/	119.2*	57.0*	71.4*
CCc1nnc(NC(=O)c2ccc3ccccc3n2)s1	-0.5	-25.5	-15.9	-0.5	54.2	/	/
CC(C)OCCCNC(=O)c1ccc2c(c1)S(=O)(=O)c1ccccc1C2=O	/	-15.2	-11.2	/	85.2*	44.8	41.0*
COc1cc(/C=N/NC(=O)c2sc3nc(C)cc(C)c3c2N)ccc1O	0.8	25.9	-10.8	1.0	99.7*	97.7*	24.6*
CC(C)(C)N1CC23CCC(C[C@@H]2C1=O)O3 (stereo not given in full)	/	3.4	-2.8	/	18.0	/	/
Cc1ccc2c(ccc[n+]2CC(=O)c2ccccc2)c1	1.1	-14.9	-7.9	0.1	83.8*	39.5	40.0*
NS(=O)(=O)c1ccc(O)c(NC(=O)c2ccc([N+](=O)[O-])cc2)c1	0.4	-12.1	-2.4	0.1	91.7*	41.0	46.9*
O=C(c1cc(-c2ccccc2)nn1-c1ccccc1)N1CCN(S(=O)(=O)c2c(F)cccc2F)CC1	/	-19.6	-18.1	/	18.9	/	/
CN(C)CCCNc1ccc(-c2nn(C)c(=O)c3ccccc23)cc1[N+](=O)[O-]	0.3	-12.3	-8.9	-0.6	118.1*	30.5	40.3*
O=C(Nc1ccc(Br)cc1)c1cccc(S(=O)(=O)Nc2ccccn2)c1	/	-21.6	-10.1	/	0.7	/	/
C/C(=N\NC(=O)CCC(=O)N/N=C(\C)c1ccc(C)o1)c1ccc(C)o1	/	-4.2	-2.9	/	-1.0	/	/
COc1ccc(N2CCN(CCNC(=O)CCS(=O)(=O)c3cccc4nsnc34)CC2)cc1	-0.1	-16.9	-6.2	-0.3	85.0*	43.2	75.7*
CC(=O)Cc1nsc(NC(=O)c2ccc(-c3ccc(Cl)c(C(F)(F)F)c3)o2)n1	/	-6.7	-0.9	/	19.0	/	/
Cc1cc(/C=N/n2c(COc3ccccc3)nc3ccccc3c2=O)c(O)c([N+](=O)[O-])c1	0.4	-17.6	-18.3	-0.5	91.9*	36.6	12.2
C/C(=N\NC(=O)c1nnn(-c2nonc2N)c1-c1ccc2c(c1)OCO2)c1cccs1	/	3.8	-1.8	/	-1.9	/	/
CC1CCCC(C)N1C(=O)COC(=O)CSc1ccc(C(N)=O)cc1[N+](=O)[O-] (stereo not given)	/	-18.8	-5.4	/	29.9	/	/
COc1ccc(C(=O)Nc2cccnc2Cl)cc1OC	/	-6.9	-5.5	/	13.6	/	/
O=[N+]([O-])c1ccc(Sc2cc[n+]([O-])c3ccccc23)c([N+](=O)[O-])c1	0.7	1.8	5.2	0.7	98.0*	55.0*	78.0*
O=C(C1CCCN(S(=O)(=O)c2cc(Cl)ccc2Cl)C1)N1CCOCC1 (stereo not given)	/	-18.5	-8.4	/	2.7	/	/
CC(OC(=O)C1CCCC1)C(=O)Nc1ccc(C(N)=O)cc1 (stereo not given)	/	-12.4	-3.3	/	3.7	/	/
COc1ccc(CCCNC(=O)C2CCC(=O)N(CCc3cccc(F)c3)C2)cc1 (stereo not given)	/	-9.1	-25.9	/	14.2	/	/
CN(C)S(=O)(=O)c1cccc(COC(=O)c2cccnc2Cl)c1	/	17.3	10.5	/	38.4	/	/
CC(C)C[C@H](NC(=O)N1CC(=O)Nc2ccccc21)C(=O)N[C@H](Cc1c[nH]c2ccccc12)C(=O)O	/	-5.5	-18.6	/	17.6	/	/
Cc1c(C(=O)NCc2ccco2)sc2nc(-c3ccccc3)cn12	-0.1	-12.3	-10.3	3.0	23.4	/	/
C/C=C(\C)C(=O)O[C@@H]([C@H](O)c1cc2ccc(=O)oc2cc1OC)C(C)(C)O	/	-13.3	-4.1	/	3.8	/	/
SMILES	TRPML3 ag	OX1R antag-1	CHO parental Ca	zfTRPN1 agonist	OX1R antag-2	OX1R HTRF conf	CHO-K1 HTRF
COc1ccc(OS(=O)(=O)c2c(C)noc2C)cc1	0.0	-5.6	0.8	-0.1	0.2	/	/
O=C(COc1ccc(-c2nnco2)cc1)N1CCOCC1	/	-3.1	-3.0	/	13.7	/	/
O=Nc1c(-c2c(O)[nH]c3cc(Br)ccc23)[nH]c2ccccc12	/	-13.7	-20.0	/	98.4*	78.9*	25.6*
Cc1c(NS(=O)(=O)c2cccc(C(=O)NCc3ccc(Cl)cc3)c2)c(=O)n(-c2ccccc2)n1C	-0.4	24.1	-24.1	-0.6	84.4*	83.6*	-0.2
Cc1cc(C)n(C(=O)c2cc([N+](=O)[O-])cc([N+](=O)[O-])c2)n1	/	0.6	6.4	/	103.5*	70.6*	61.9*
CCn1c(=O)c(C(C)=O)nc2ccccc21	0.7	-9.1	-16.9	1.4	99.7*	30.8	5.3
O=C(Cc1ccccc1)NCC(=O)OCC(=O)c1ccc([N+](=O)[O-])cc1	1.1	-0.1	1.9	-0.5	85.7*	53.0	41.9*
COCC(C)NC(=O)c1ccc2c(c1)S(=O)(=O)c1ccccc1C2=O (stereo not given)	/	-3.9	-4.3	/	109.2*	49.6	55.2*
CC1(c2ccc(OC(F)F)cc2)NC(=O)N(CC(=O)N2c3ccccc3NC(=O)C2(C)C)C1=O (stereo not given)	/	1.3	-5.2	/	4.6	/	/
O=c1nc2n(c3cccc(Cl)c13)CCCCC2	0.8	-13.2	0.1	0.4	12.1	/	/
c1ccc(CCn2c(SCc3ccccc3)nnc2-c2ccncc2)cc1	-0.1	-33.2	-21.8	0.0	101.3*	14.9	-2.5
CC(C)C[C@H](NC(=O)N1CC(=O)Nc2ccccc21)C(=O)N[C@@H](Cc1c[nH]c2ccccc12)C(=O)O	/	20.4	-0.1	/	81.8*	44.3	4.6
CCOC(=O)C1=C(COC(=O)c2ccccc2[N+](=O)[O-])NC(=O)NC1C (stereo not given)	/	-34.1	-10.7	/	18.2	/	/
O=C1CCN2C=Nc3cccc4ccc1c2c34	7.7	21.6	27.1	7.1	91.9*	41.6	18.8*
N#Cc1cc([N+](=O)[O-])ccc1NC(=O)COC(=O)C1CC2CCCC(C1)C2=O (stereo not given)	/	-20.5	-3.3	/	87.8*	32.7	43.3*
Cc1cc(C)nc(Nc2n[nH]c(-c3cccc4ccccc34)n2)n1	1.0	22.2	-20.0	-0.3	79.6*	60.4*	5.0
Cc1onc(-c2c(F)cccc2Cl)c1C(=O)N=C(N)N1CC(C)OC(C)C1 (stereo not given)	0.5	-6.6	-5.9	0.6	-0.6	/	/
O=C(CN1C(=O)c2ccc([N+](=O)[O-])cc2C1=O)NCc1ccco1	-0.2	-11.1	-1.3	-1.7	88.0*	46.3	53.4*
